Assay results pooled from the literature.
Lines come from different studies, so protocols differ.
Target: Insulin receptor-related protein (INSRR, Homo sapiens, UniProt P14616)

SMILES	effect on	method	concentration	remaining binding [%]
CCN1CCN(Cc2ccc(C(=O)Nc3ccc(C)c(Oc4ccc5c(c4)CC(=O)N5)c3)cc2C(F)(F)F)CC1	binding	competition with immobilised ligand	1 µM	93
FC(F)(F)Oc1cccc(-c2cnc3ccc(-c4ccncc4)nn23)c1	cell-free assay	competition with immobilised ligand	5 µM	96
NS(=O)(=O)c1cc(NC(=O)C2(c3ccccc3Cl)CC2)ccc1Oc1cccc(Cl)c1	cell-free assay	competition with immobilised ligand	1 µM	95
C[C@H]1CCN(c2nccc(-c3cnn4ncccc34)n2)C1	binding	–	1 µM	98
COc1cc(-c2cn(C3CCc4ccccc4N(CC(F)(F)F)C3=O)nn2)ccc1-n1ccc(C)n1 (stereo not shown)	cell-free assay	competition with immobilised ligand	1 µM	100
O=C(Nc1c[nH]nc1C(=O)NC1CCNCC1)c1cc(F)cc(F)c1	binding	competition with immobilised ligand	1 µM	92
CC1CCCN1c1nccc(-c2cnn3ncccc23)n1 (stereo not shown)	binding	–	1 µM	100
O=C(NCCCC1CCCCC1)c1ccc(CNC(=O)c2cnn(-c3ccccc3)c2C(F)(F)F)cc1	cell-free assay	competition with immobilised ligand	0.1 µM	100
O=C(NCCCN1CCOCC1)c1ccc(Nc2ncc(Cl)c(-c3ccc(Cl)s3)n2)cc1	binding	competition with immobilised ligand	1 µM	59
CCC(=O)N[C@H]1CC[C@@H](C(=O)N(C)c2ccc(-c3nc4ccccc4o3)cc2)C1	cell-free assay	competition with immobilised ligand	1 µM	100
N[C@@H]1CCN(c2nccc(-c3cnn4ncccc34)n2)C1	binding	–	1 µM	100
COc1cnc(Nc2cccc(S(N)(=O)=O)c2)nc1N1CCN(c2ccccc2)C(=O)C1	binding	competition with immobilised ligand	1 µM	100
O=C(NCCCN1CCOCC1)c1ccc(Nc2nccc(-c3cc4ccccc4s3)n2)cc1	binding	competition with immobilised ligand	1 µM	100
c1cnn2ncc(-c3ccnc(N4CCC45COC5)n3)c2c1	binding	–	1 µM	93
CNC(=O)[C@@H]1CC[C@@H](n2c(-c3ccc4cnccc4c3)nc3ccc(C(=O)NCc4cccc(C(N)=O)c4)cc32)C1	binding	competition with immobilised ligand	1 µM	92
O=C(Nc1cnc(Oc2ccc(F)cc2)nc1)N1CCc2ncccc2[C@@H]1c1ccc(F)cc1	cell-free assay	competition with immobilised ligand	1 µM	84
Cc1cnn2ncc(-c3ccnc(N(C)C)n3)c2c1	binding	–	1 µM	97
Cc1cnc(Nc2ccc(C(=O)N3CCC(N4CCCC4)CC3)cc2)nc1-c1cc2ccccc2s1	binding	competition with immobilised ligand	1 µM	44
COc1ccnn2ncc(-c3ccnc(N(C)C)n3)c12	binding	–	1 µM	99
C[C@@H](c1ccc(-n2cnc3c(N)ncnc32)cc1)N1CCc2nn(C)c(Cc3ccccc3)c2C1=O	binding	competition with immobilised ligand	0.1 µM	91
F[C@@H]1CCN(c2nccc(-c3cnn4ncccc34)n2)C1	binding	–	1 µM	100
CCOCCn1cc(C(=O)Nc2ccc(-n3nc(-c4cccnc4)cc3C(F)(F)F)cn2)ccc1=O	cell-free assay	competition with immobilised ligand	1 µM	100
